The results in this text go back to ChEMBL document CHEMBL3822425, “Isatin Derived Spirocyclic Analogues with α-Methylene-γ-butyrolactone as Anticancer Agents: A Structure-Activity Relationship Study” (J Med Chem, 2016).

Activity calls are given as the source filed them.

In series [1] the test system is A549. Briefly: Inhibition of TNFalpha-induced IKKbeta-mediated NF-kappaB activity in human A549 cells at 10 uM after 2 hrs followed by TNFalpha addition for 7 hrs by ONE-Glo Luciferase reporter based luminescence assay. In kind it is cell-based. In short, it runs like this:
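A549 luciferase cells grown 5 passages without TNFα then 2 passages with or without 5 ng/mL TNFα; 50,000 per well overnight; 10 µM compound 2 h; then 20 ng/mL TNFα 7 h; PrestoBlue 10 min (560ex/590em) viability; ONE-Glo 10 min, luminescence 1000 ms.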
(Reporter assays use an easily measured gene product as a stand-in for the process of interest.)

Series [2] deals with MDA-MB-231. Briefly: Cytotoxicity against human MDA-MB-231 cells assessed as cell growth inhibition after 3 days by presto blue dye based plate reader method. In kind it is functional. Put shortly:
(§1)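 Cells in DMEM high glucose/10% FBS (A2780 in RPMI/10% FBS), 4,000 per well, overnight, then 40 to 0.039 µM or vehicle, 24, 48, 72 h at 37°C, 5% CO2; PrestoBlue 15 min, fluorescence 560ex/590em; growth as 100×[(T−Tz)/(C−Tz)] per NCI algorithm.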

Series [3] deals with T1, Inhibitor of nuclear factor kappa-B kinase subunit beta (Homo sapiens) (UniProt O14920).
T1 sequence (whole entry): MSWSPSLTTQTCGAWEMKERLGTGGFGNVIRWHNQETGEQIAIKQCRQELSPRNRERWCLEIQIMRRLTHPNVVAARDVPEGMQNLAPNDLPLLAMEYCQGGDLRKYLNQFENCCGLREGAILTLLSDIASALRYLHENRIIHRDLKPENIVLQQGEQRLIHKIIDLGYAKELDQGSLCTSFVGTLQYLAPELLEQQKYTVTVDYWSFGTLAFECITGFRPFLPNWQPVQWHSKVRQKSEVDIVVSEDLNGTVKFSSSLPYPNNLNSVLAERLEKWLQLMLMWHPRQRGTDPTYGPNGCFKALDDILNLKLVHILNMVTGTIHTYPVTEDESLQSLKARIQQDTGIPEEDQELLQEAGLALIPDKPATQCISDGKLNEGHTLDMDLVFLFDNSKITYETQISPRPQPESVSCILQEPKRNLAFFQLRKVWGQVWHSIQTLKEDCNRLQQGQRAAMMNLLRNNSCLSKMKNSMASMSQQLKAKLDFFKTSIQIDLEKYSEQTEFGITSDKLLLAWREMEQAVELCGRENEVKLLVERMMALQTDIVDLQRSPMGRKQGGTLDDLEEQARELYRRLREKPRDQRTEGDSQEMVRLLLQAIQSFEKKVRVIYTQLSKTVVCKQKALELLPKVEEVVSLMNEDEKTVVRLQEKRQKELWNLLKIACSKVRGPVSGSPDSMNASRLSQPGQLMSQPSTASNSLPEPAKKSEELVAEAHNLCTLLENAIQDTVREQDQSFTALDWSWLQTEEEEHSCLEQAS
Briefly: Covalent inhibition of IKKbeta (unknown origin) at 10 uM after 1 hr by rhodamine azide dye based SDS-PAGE method. Put shortly: (§2)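 Purified IKKβ or p65 (250 ng in 200 µL) incubated 1 h with 10 µM alkyne probe; click reaction 1 h with 0.1 mM 5-TAMRA azide, 1 mM TCEP, 1 mM CuSO4, 0.1 mM TBTA; methanol precipitation, pellet in SDS buffer, 4-20% SDS-PAGE, fluorescence gel scanning.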

A further series is filed under the species Homo sapiens. Briefly: Covalent inhibition of C-terminus truncated NF-kappaB p65 L15V/P180S/F309S/A439V/V462M mutant (unknown origin) at 10 uM after 1 hr by rhodamine azide dye based SDS-PAGE method. In short, it runs like this:
as §2

The test system of a further series is A2780. The experiment in a line: Cytotoxicity against human A2780 cells assessed as cell growth inhibition after 3 days by presto blue dye based plate reader method. The series is classed as functional. To be noted: A2780, 72 h. Put shortly:
as §1

In series [4] the target is T2, serum albumin (Homo sapiens, UniProt P02768). Briefly: Binding affinity to human serum albumin assessed as half life by MS analysis. The series is classed as ADME.
Series [5] deals with T2, serum albumin. The experiment in a line: Binding affinity to human serum albumin assessed as half life by HPLC analysis. In kind it is ADME.
In series [6] the test system is HeLa. The experiment in a line: Cytotoxicity against human HeLa cells expressing GFP assessed as cell growth inhibition after 3 days by presto blue dye based plate reader method. In kind it is functional. The following applies: 72 h. In short, it runs like this: as §1
The nature of series [7]: Cytotoxicity against human MIAPaCa2 cells assessed as cell growth inhibition after 3 days by presto blue dye based plate reader method. In kind it is functional. To be noted: MIA PaCa-2, 72 h. Put shortly: as §1
In another series the test system is SW480. Briefly: Cytotoxicity against human SW480 cells assessed as cell growth inhibition after 3 days by presto blue dye based plate reader method. In kind it is functional. To be noted: SW480, 72 h.
Series [8] has as its system A549. The experiment in a line: Inhibition of TNFalpha-induced IKKbeta-mediated NF-kappaB activity in human A549 cells at 10 uM after 2 hrs followed by TNFalpha addition for 7 hrs by ONE-Glo Luciferase reporter based luminescence assay.
The target in series [9] is T1, Inhibitor of nuclear factor kappa-B kinase subunit beta (Homo sapiens). Briefly: Inhibition of IKKbeta in human MDA-MB-231 cells assessed as reduction in IkappaBalpha phosphorylation by Western blot analysis. In kind it is cell-based. In short, it runs like this:
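MDA-MB-231 cytoplasmic fractions: swelling 30 min on ice in HEPES/KCl/EDTA/DTT buffer with inhibitors, 1.25% NP-40, centrifuged; lysates on 4-20% gels, PVDF, anti-phospho-IκBα and anti-IκBα, tubulin or GAPDH loading control, ECL detection.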
A general note: Immunoblotting shows a protein as a band on a membrane.

The subject of series [10] is HeLa. The experiment in a line: Induction of apoptosis in human HeLa cells assessed as PARP cleavage after 24 to 48 hrs by Western blot analysis. In kind it is functional, cell-based. In short, it runs like this: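 Cells collected with media and trypsinized pellet combined, lysed in RIPA buffer (pH 8.0), 4-20% SDS-PAGE, Western blot with anti-PARP to detect cleavage; HeLa timepoint 48 h.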

Series [11] has as its target T1, Inhibitor of nuclear factor kappa-B kinase subunit beta (Homo sapiens). Briefly: Inhibition of IKKbeta in human MIAPaCa2 cells assessed as reduction in IkappaBalpha phosphorylation at 10 to 20 uM by Western blot analysis. To be noted: MIA PaCa-2. The series is classed as cell-based.
Series [12] has as its system MDA-MB-231. The experiment in a line: Cytotoxicity against human MDA-MB-231 cells assessed as cell growth inhibition at 0.039 to 40 uM by presto blue dye based plate reader method. The series is classed as functional.
For series [13], the system named is HeLa. Briefly: Anticlonogenic activity against human HeLa cells assessed as inhibition of colony formation after 2 to 7 days by crystal violet staining. The series is classed as functional, cell-based. In short, it runs like this: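 HeLa cells seeded at 500-1000 per well, grown 24 h, drug-treated 48 h at 37°C (DMSO control), then fresh medium for 7 days; methanol fixed 15 min, 0.1% crystal violet 30 min at room temperature, colonies over 50 cells counted.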

T2 sequence (P02768 whole entry): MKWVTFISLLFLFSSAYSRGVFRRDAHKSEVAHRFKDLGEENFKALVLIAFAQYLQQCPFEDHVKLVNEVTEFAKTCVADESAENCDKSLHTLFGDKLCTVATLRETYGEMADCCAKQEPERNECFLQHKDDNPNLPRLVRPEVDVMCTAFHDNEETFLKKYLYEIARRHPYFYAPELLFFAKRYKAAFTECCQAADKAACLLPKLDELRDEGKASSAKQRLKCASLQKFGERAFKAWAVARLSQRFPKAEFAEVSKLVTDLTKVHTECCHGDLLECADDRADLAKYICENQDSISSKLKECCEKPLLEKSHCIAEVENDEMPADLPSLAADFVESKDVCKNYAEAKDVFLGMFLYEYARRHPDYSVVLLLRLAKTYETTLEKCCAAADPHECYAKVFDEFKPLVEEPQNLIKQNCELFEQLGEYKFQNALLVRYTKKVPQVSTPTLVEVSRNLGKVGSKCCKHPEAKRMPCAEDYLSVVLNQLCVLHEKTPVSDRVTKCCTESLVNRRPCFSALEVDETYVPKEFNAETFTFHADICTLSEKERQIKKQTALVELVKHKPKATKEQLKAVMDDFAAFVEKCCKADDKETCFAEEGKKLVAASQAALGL

By inhibition is commonly meant the share of the control response that was lost under treatment. Turning to `C=C1CC(c2ccc(OC)c(OCc3ccccc3)c2)OC1=O` (stereo not drawn), the inhibition in the series with A549 [1] came to 25%.

With `NC(=O)Nc1sc(-c2ccc(F)cc2)cc1C(N)=O`, the “growth inhibition (GI)” value with MDA-MB-231 [2] was “Active”.

Take `C=C1CC(c2cccc(C(F)(F)F)c2)OC1=O` (stereo not drawn): in the series on A549 [1], the inhibition came out at 25%.

One may read the EC50 as the concentration that produces a half-maximal response. In the case of `C#CCCN1C(=O)C2(CC(=C)C(=O)O2)c2ccccc21` (stereo not drawn), the inhibition in the series on A549 [1] is 75%. For the same compound, the inhibition result (in series [3]; in the series listed under Homo sapiens) was “Active” each time. Besides, in the series on A2780, the EC50 was 5.5 µM.

In the case of `C=C1CC(c2c(OC)ccc3ccccc23)OC1=O` (stereo not drawn), in the series on A549 [1], the inhibition entry was “Active”.

For the compound `C=C1CC(c2ccc(C3CC(=C)C(=O)O3)cc2)OC1=O` (stereo not drawn), in the series with A549 [1], the inhibition entry is “Active”.

Regarding `C=C1CC(c2cccc3ccccc23)OC1=O` (stereo not drawn), in the series on A549 [1], the inhibition stood at 50%.

Take `C=C1C(=O)OC2(C(=O)Nc3ccccc32)C1c1ccccc1` (stereo not drawn): the half-maximal effective concentration (EC50) in the series on A2780 amounted to 3.8 µM.

On to `C=C1CC(c2ccnc3ccccc23)OC1=O` (stereo not drawn), for which the inhibition result with A549 [1] was “inactive”.

In general, half-life refers to the time needed for the level to fall by half in the phase considered. In general, IC50 refers to the concentration that gives 50% inhibition. With `C=C1C(=O)O[C@@H]2C3O[C@]3(C)CC/C=C(\C)CC[C@@H]12` (stereo partly drawn), the half-life is 37 min on serum albumin [4] and 66 min at serum albumin [5]. Also, the EC50 in the series with A2780 is 12.9 µM. In addition, the figures for the IC50 (with HeLa [6]; in series [7]; with SW480) were 5.7 µM, 9.8 µM and 15.3 µM, respectively. For the same compound, the inhibition in the series with A549 [8] is more than 95%.

In the case of `C=C1CC2(OC1=O)C(=O)N(C)c1ccccc12` (stereo not drawn), the EC50 with A2780 was found to be 3.9 µM.

`C=C1CC(c2ccc(F)cc2)OC1=O` (stereo not drawn) registered an inhibition in the series with A549 [1] of 25%.

Regarding `CCC(=O)N1CCC[C@@H](n2nc(-c3ccc(Oc4ccccc4)cc3)c3c(N)ncnc32)C1`, the concentration giving a half-maximal response (EC50) in the series with A2780 was 15.2 µM. Moreover, the IC50 in the series with HeLa [6] stood at 15.1 µM; in series [7] it was 8.2 µM; in the series on SW480, 13.4 µM.

Turning to `C=C1CC(c2ccc(OC)cc2)OC1=O` (stereo not drawn), in the series with A549 [1], the inhibition came to 25%.

Compound `C=C1CC(c2cccc(OC)c2)OC1=O` (stereo not drawn) came in with an inhibition with A549 [1] of 25%.

Consider `N#Cc1c(C2CCNCC2)cc(-c2c(O)cccc2OCC2CC2)nc1N`, for which the “growth inhibition (GI)” value in the series on MDA-MB-231 [2] was “Active”.

With `C=CC(=O)N1CCC[C@@H](n2nc(-c3ccc(Oc4ccccc4)cc3)c3c(N)ncnc32)C1` [IBRUTINIB], the concentration giving a half-maximal response (EC50) in the series with A2780 stood at 20.1 µM. The concentration for half-maximal inhibition (IC50) amounted to 16.8 µM in the series on HeLa [6], 16.6 µM in series [7] and 25.6 µM in the series with SW480.

For `C=C(CC1(O)C(=O)Nc2ccccc21)C(=O)OC` (stereo not drawn), the inhibition result (in [9]; with A549 [8]) was “Active” each time.

`C=C1CC(c2ccc(OC)c(OC)c2)OC1=O` (stereo not drawn) had an inhibition with A549 [1] of 25%.

`C=C1CC(c2cccc(Br)n2)OC1=O` (stereo not drawn) displayed an inhibition in the series with A549 [1] of 50%.

Take `C=C1CC(c2ccccn2)OC1=O` (stereo not drawn): the inhibition in the series with A549 [1] was less than 25%.

`CC1CC2(OC1=O)C(=O)Nc1ccccc12` (stereo not drawn): the result in the series with HeLa [10] was inactive. Besides, the inhibition result (in series [9]; in [11]; in the series on HeLa [13]) was “inactive” each time. Also, the “growth inhibition (GI)” value in the series with MDA-MB-231 [2] and in the series with MDA-MB-231 [12] was “inactive” each time. This compound also gave an inhibition with A549 [8] of 5%.

`C=C1CC(c2cccc(OCc3ccccc3)c2)OC1=O` (stereo not drawn): the inhibition with A549 [1] was 25%.

Turning to `C=C1CC(c2ccc3ccccc3c2)OC1=O` (stereo not drawn), the inhibition in the series with A549 [1] came out at 50%.

Take `O=C(Nc1ccc(Br)cc1)Nc1ccc2nc(-c3ccco3)c(-c3ccco3)nc2c1`: the “growth inhibition (GI)” value in the series with MDA-MB-231 [2] was “Active”.

Turning to `C=C1CC(c2ccc(OCc3ccccc3)cc2)OC1=O` (stereo not drawn), the inhibition with A549 [1] was 25%.

As for `C=C1CC2(OC1=O)C(=O)N(Cc1ccccc1)c1ccccc12` (stereo not drawn), the EC50 with A2780 amounted to 2.7 µM.

For `C/C1=C\CC[C@@]2(C)O[C@H]2[C@H]2OC(=O)C(C)[C@@H]2CC1` (stereo partly drawn), the half-maximal effective concentration (EC50) in the series on A2780 is more than 100 µM. For the same compound, the IC50 was 66.1 µM in the series on HeLa [6], 84.3 µM in [7] and more than 100 µM in the series with SW480. This compound also registered an inhibition in the series on A549 [8] of 20%.

Turning to `Cc1ccc(C)c2c1NC(=O)C21CC(C)C(=O)O1` (stereo not drawn), in the series with A2780, the concentration giving a half-maximal response (EC50) is more than 100 µM. Also, the IC50 (in the series on HeLa [6]; in series [7]; in the series with SW480) was more than 100 µM in each case.

As to `C=C1CC2(OC1=O)C(=O)Nc1ccc(I)cc12` (stereo not drawn), the half-maximal effective concentration (EC50) with A2780 is 2.2 µM.

As to `C=C1CC(c2c(OCc3ccccc3)ccc3ccccc23)OC1=O` (stereo not drawn), in the series with A549 [1], the inhibition is less than 25%.

Take `C=C1CC2(OC1=O)C(=O)Nc1ccc(OC)cc12` (stereo not drawn): the EC50 in the series with A2780 amounted to 3.1 µM.

On to `C=C1CC2(OC1=O)C(=O)Nc1c([N+](=O)[O-])cc(Br)cc12` (stereo not drawn), for which the EC50 in the series with A2780 was found to be 2 µM.

In the series on A549 [1], `C=C1CC(c2ccccc2)OC1=O` (stereo not drawn) had an inhibition of 25%.
